Experimental data from ChEMBL document CHEMBL1629416, “Developing dual functional allosteric modulators of GABA(A) receptors” (Bioorg Med Chem, 2010).
Several values for one entry are separate records, joined by “and”; a condition that tells them apart may be missing. Equal values may be shown once. Activity calls are given as the source filed them. The rule behind the calls is not given here.

Columns and labels:
[1] = molecular target: T1, GABA-A receptor; alpha-2/beta-3/gamma-2 (Homo sapiens, UniProt P18507+P28472+P47869); test: Binding affinity to human alpha2beta3gamma2 GABA receptor expressed in Xenopus laevis oocytes; assay type: cell-based, Oocyte
T1 sequence (P18507 whole entry): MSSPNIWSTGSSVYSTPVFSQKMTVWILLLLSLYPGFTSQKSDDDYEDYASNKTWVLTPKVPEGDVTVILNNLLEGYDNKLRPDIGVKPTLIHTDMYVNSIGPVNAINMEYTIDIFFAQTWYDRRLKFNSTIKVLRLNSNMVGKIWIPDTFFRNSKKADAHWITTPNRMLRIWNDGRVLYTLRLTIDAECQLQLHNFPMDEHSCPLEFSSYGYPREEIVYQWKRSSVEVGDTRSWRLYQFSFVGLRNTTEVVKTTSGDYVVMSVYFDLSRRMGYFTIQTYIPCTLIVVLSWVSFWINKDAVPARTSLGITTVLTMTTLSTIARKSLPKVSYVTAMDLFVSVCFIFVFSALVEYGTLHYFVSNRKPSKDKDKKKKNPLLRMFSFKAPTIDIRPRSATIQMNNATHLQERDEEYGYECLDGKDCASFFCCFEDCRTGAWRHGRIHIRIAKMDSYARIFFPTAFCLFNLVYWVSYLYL
T1 sequence (P28472 whole entry): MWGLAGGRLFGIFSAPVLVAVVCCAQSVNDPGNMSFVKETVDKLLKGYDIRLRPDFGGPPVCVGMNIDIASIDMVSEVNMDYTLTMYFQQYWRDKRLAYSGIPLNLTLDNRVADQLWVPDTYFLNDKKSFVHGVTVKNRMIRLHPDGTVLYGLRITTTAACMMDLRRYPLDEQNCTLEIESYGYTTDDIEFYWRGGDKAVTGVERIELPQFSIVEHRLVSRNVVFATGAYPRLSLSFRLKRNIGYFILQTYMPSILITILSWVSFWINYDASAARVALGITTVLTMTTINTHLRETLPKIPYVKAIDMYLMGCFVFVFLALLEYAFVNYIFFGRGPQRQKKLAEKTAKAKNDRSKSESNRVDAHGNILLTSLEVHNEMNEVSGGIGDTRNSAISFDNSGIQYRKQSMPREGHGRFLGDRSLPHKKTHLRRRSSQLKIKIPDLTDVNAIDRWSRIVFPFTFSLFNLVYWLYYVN
T1 sequence (P47869 whole entry): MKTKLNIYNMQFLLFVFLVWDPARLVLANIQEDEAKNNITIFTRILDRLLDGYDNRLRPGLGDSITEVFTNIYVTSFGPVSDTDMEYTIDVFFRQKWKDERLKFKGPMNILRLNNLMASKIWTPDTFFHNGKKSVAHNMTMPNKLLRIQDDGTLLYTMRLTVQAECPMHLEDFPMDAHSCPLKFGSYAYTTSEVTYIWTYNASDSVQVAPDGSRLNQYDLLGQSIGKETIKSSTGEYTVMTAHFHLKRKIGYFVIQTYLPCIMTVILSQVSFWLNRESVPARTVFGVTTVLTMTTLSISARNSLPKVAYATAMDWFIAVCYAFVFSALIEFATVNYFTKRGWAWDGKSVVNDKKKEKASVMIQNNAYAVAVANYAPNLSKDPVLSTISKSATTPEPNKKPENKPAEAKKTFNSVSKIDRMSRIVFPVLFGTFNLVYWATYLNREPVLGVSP

[2] = molecular target: T2, GABA-A receptor; alpha-1/beta-2/gamma-2 (Homo sapiens, UniProt P14867+P18507+P47870); test: Binding affinity to human alpha1beta2gamma2 GABA receptor expressed in Xenopus laevis oocytes; assay type: cell-based, Oocyte
T2 sequence (P14867 whole entry): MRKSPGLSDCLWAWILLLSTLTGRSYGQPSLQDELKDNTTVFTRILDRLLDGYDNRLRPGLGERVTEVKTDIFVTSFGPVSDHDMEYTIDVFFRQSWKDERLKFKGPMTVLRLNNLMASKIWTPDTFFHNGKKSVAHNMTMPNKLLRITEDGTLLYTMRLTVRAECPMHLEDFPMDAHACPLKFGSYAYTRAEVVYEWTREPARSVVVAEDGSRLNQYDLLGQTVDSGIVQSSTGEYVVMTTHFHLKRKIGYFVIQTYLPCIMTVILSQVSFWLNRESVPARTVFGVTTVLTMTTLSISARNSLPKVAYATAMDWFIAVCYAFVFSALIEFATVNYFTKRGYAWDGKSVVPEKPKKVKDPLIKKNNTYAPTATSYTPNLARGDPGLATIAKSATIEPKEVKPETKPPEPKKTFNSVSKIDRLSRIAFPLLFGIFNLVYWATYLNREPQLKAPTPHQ
T2 sequence (P47870 whole entry): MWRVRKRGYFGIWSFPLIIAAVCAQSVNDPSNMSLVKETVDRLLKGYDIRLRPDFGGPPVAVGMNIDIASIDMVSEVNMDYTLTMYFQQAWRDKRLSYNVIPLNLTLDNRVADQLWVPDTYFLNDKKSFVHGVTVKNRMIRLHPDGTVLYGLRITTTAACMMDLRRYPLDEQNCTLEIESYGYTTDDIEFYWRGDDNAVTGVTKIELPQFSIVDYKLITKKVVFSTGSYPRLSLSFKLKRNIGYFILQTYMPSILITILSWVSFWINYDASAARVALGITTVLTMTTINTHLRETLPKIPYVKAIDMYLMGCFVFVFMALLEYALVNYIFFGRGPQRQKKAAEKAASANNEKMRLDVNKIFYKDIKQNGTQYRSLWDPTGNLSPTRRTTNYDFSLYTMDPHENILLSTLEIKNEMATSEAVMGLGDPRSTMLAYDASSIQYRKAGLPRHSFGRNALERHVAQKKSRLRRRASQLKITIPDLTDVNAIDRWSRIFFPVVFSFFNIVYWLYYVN
T2 sequence (P18507 whole entry): T1 sequence (P18507 whole entry)

[3] = molecular target: T3, GABA-A receptor; alpha-3/beta-3/gamma-2 (Homo sapiens) (UniProt P18507+P28472+P34903); test: Negative allosteric modulation of human alpha3beta3gamma2 GABA receptor expressed in Xenopus laevis oocytes at 1 uM; assay type: cell-based; conditions: Oocyte
[4] = molecular target: T4, GABA-A receptor; alpha-5/beta-3/gamma-2 (Homo sapiens) (UniProt P18507+P28472+P31644); test: Negative allosteric modulation of human alpha5beta3gamma2 GABA receptor expressed in Xenopus laevis oocytes at 1 uM; assay type: cell-based; conditions: Oocyte
In short: (§1)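 Two-electrode voltage clamp on oocytes expressing human α/β/γ2 subtypes, used 2–10 days after injection. […] Baseline was the mean of three GABA-alone pulses. Result is % modulation, mean ± SEM over individual oocytes.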

[5] = molecular target: T5, GABA-A receptor; alpha-3/beta-3/gamma-2 (Homo sapiens, UniProt P18507+P28472+P34903); test: Binding affinity to human alpha3beta3gamma2 GABA receptor expressed in Xenopus laevis oocytes; assay type: cell-based, Oocyte
T5 sequence (P18507 whole entry): T1 sequence (P18507 whole entry)
T5 sequence (P28472 whole entry): T1 sequence (P28472 whole entry)
T5 sequence (P34903 whole entry): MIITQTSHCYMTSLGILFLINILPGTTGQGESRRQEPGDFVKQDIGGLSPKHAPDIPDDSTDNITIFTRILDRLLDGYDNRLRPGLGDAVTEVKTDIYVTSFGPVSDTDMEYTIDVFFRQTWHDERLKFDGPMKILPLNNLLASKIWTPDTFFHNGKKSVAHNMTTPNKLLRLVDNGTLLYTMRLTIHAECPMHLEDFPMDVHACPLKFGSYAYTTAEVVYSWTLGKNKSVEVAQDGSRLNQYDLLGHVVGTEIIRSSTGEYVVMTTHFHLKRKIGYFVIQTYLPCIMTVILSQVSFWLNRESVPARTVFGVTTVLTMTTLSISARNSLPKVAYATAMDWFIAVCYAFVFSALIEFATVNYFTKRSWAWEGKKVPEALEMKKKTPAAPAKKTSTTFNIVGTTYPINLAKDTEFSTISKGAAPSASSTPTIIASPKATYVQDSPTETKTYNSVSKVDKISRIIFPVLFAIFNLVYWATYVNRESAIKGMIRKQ

[6] = molecular target: T6, GABA-A receptor; alpha-2/beta-3/gamma-2 (Homo sapiens) (UniProt P18507+P28472+P47869); test: Negative allosteric modulation of human alpha2beta3gamma2 GABA receptor expressed in Xenopus laevis oocytes at 1 uM; assay type: cell-based; conditions: Oocyte; in short: as §1
[7] = molecular target: T7, GABA-A receptor; alpha-1/beta-2/gamma-2 (Homo sapiens) (UniProt P14867+P47870+P18507); test: Negative allosteric modulation of human alpha1beta2gamma2 GABA receptor expressed in Xenopus laevis oocytes at 1 uM; assay type: cell-based; conditions: Oocyte
[8] = molecular target: T8, GABA-A receptor; alpha-5/beta-3/gamma-2 (Homo sapiens, UniProt P18507+P28472+P31644); test: Binding affinity to human alpha5beta3gamma2 GABA receptor expressed in Xenopus laevis oocytes; assay type: cell-based, Oocyte
T8 sequence (P18507 whole entry): T1 sequence (P18507 whole entry)
T8 sequence (P28472 whole entry): T1 sequence (P28472 whole entry)
T8 sequence (P31644 whole entry): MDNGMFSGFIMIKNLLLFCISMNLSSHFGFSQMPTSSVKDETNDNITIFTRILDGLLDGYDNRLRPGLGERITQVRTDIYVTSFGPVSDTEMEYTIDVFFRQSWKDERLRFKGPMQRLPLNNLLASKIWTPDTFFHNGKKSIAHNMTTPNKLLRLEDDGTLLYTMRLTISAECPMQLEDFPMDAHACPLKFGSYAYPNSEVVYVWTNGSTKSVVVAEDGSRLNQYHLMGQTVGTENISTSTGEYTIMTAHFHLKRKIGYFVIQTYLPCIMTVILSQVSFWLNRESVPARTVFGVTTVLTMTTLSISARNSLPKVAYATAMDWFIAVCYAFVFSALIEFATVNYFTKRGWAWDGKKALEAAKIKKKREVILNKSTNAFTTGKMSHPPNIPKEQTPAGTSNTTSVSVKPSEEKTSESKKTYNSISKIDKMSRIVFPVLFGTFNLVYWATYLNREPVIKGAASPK

[9] = molecular target: T6, GABA-A receptor; alpha-2/beta-3/gamma-2 (Homo sapiens); test: Positive allosteric modulation of human alpha2beta3gamma2 GABA receptor expressed in Xenopus laevis oocytes at 1 uM; assay type: cell-based; conditions: Oocyte; in short: as §1
[10] = molecular target: T1, GABA-A receptor; alpha-2/beta-3/gamma-2; test: Displacement of [3H]flunitrazepam from human alpha2beta3gamma2 GABA receptor in Sf9 membranes after 1 hr by liquid scintillation counting
In short: (§2)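 [3H]Flunitrazepam (3 nM) competition on recombinant Sf9 membranes co-expressing α, β and γ2 subunits. Compound incubated 1 h at 4 °C in 20 mM Tris–citrate, 200 mM NaCl, pH 7.8, with membrane protein.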

[11] = molecular target: T4, GABA-A receptor; alpha-5/beta-3/gamma-2 (Homo sapiens); test: Positive allosteric modulation of human alpha5beta3gamma2 GABA receptor expressed in Xenopus laevis oocytes at 1 uM; assay type: cell-based; conditions: Oocyte; in short: as §1
[12] = molecular target: T3, GABA-A receptor; alpha-3/beta-3/gamma-2 (Homo sapiens); test: Positive allosteric modulation of human alpha3beta3gamma2 GABA receptor expressed in Xenopus laevis oocytes at 1 uM; assay type: cell-based; conditions: Oocyte; in short: as §1
[13] = molecular target: T8, GABA-A receptor; alpha-5/beta-3/gamma-2; test: Displacement of [3H]flunitrazepam from human alpha5beta3gamma2 GABA receptor in Sf9 membranes after 1 hr by liquid scintillation counting; in short: as §2
[14] = molecular target: T7, GABA-A receptor; alpha-1/beta-2/gamma-2 (Homo sapiens); test: Positive allosteric modulation of human alpha1beta2gamma2 GABA receptor expressed in Xenopus laevis oocytes at 1 uM; assay type: cell-based; conditions: Oocyte; in short: as §1
[15] = molecular target: T7, GABA-A receptor; alpha-1/beta-2/gamma-2 (Homo sapiens); test: Effect on human alpha1beta2gamma2 GABA receptor expressed in Xenopus laevis oocytes at 10 uM; assay type: cell-based; conditions: Oocyte

CCCNC(=O)c1nnc2c(-c3cncc(C(=O)N4CCC4)c3)cccc2c1N
EC50 [1]: 54 nM | EC50 [2]: 389 nM | Activity [3]: 11% | Activity [4]: 45% | EC50 [5]: 174 nM | Activity [6]: 5% | Activity [7]: 14% | EC50 [8]: 455 nM

CCc1c(C(=O)OC)ncc2[nH]c3cc(OC)c(OC)cc3c12
EC50 [1]: 14 nM | EC50 [2]: 9 nM | Activity [3]: 58% | Activity [4]: 69% | EC50 [5]: 10 nM | Activity [6]: 61% | Activity [7]: 68% | EC50 [8]: 3 nM

Nc1c(C(=O)N2CC(F)(F)C2)nnc2c(-c3ncccn3)cccc12
Activity [4]: 4% | Activity [9]: 6%

Nc1c(C(=O)N2CCC2)nnc2c(-c3ncccn3)cccc12
Activity [4]: 22% | Activity [6]: 5%

CCCNC(=O)c1nnc2c(-c3ncccn3)c(F)ccc2c1N
Activity [4]: 3% | Activity [9]: 31% | Ki [10]: 6 nM

CC1CN(C(=O)c2nnc3c(-c4ncccn4)c(F)ccc3c2N)C1
Activity [11]: 0% | Activity [9]: 18%

Nc1c(C(=O)NC2CC2)nnc2c(-c3ncccn3)c(F)ccc12
Activity [11]: 2% | Activity [9]: 39%

Nc1c2c(nc3c(-c4ncccn4)cccc13)CN(C1CCC1)C2=O
Activity [12]: 40% | EC50 [1]: 34 nM | Ki [13]: 14 nM | Activity [4]: 46% and 32% | Activity [9]: 44% and 38% | Activity [14]: 1% | EC50 [5]: 77 nM | Activity [15]: inactive | Ki [10]: 8.3 nM | EC50 [8]: 206 nM

Nc1c2c(nc3c(-c4cncnc4)cccc13)CN(C1CCC1)C2=O
Ki [13]: 12 nM | Activity [4]: 2% | Activity [9]: 18% | Ki [10]: 1.5 nM

CN1C(=O)CN=C(c2ccccc2)c2cc(Cl)ccc21
Activity [12]: 207% | Activity [11]: 153% | Activity [9]: 177% | Activity [14]: 192%

CCCNC(=O)c1nnc2c(-c3ncccn3)cccc2c1N
Activity [12]: 41% | EC50 [1]: 104 nM | EC50 [5]: 379 nM | Ki [10]: 380 nM | Activity [7]: 5% | EC50 [8]: 1130 nM

Nc1c(C(=O)N2CC(F)(F)C2)nnc2c(-c3ncccn3)c(F)ccc12
Activity [11]: 13% | Activity [6]: 7%

Nc1c(C(=O)NC2CC2)nnc2c(-c3ncccn3)cccc12
Activity [4]: 5% | Activity [9]: 54%

CC1CN(C(=O)c2nnc3c(-c4ncccn4)cccc3c2N)C1
Activity [4]: 35% | Activity [9]: 14%

Nc1c(C(=O)N2CCC2)nnc2c(-c3ncccn3)c(F)ccc12
Activity [11]: 10% | Activity [9]: 8%
